The text below walks through data of ChEMBL document CHEMBL4400554, “Ketamine esters and amides as short-acting anaesthetics: Structure-activity relationships for the side-chain” (Bioorg Med Chem, 2019).

A value given as a limit tells only on which side of the number the result lay.

The target in one assay is Glutamate NMDA receptor. The assay can be described thus: Displacement of [3H] MK-801 from NMDA glutamate ion channel in Wistar rat brain membranes (minus cerebellum) after 3 hrs by scintillation counting analysis. The assay is classed as cell membranes.
Settings: not given
Summed up: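 Radioligand binding in Wistar rat brain (minus cerebellum) preparations with MK-801 as ligand.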
Broadly, the IC50 is the concentration that inhibits the measured activity by half. The low end stands for inhibition by little substance, the high end for a need for much substance. In turn, `COC(=O)COCCNC1(c2ccccc2Cl)CCCCC1=O` (stereo not drawn) came in with an IC50 of 13 µM.
Regarding `CNC(=O)CCCCNC1(c2ccccc2Cl)CCCCC1=O` (stereo not drawn), the IC50 is 77 µM.
As for `COC(=O)CCCCNC1(c2ccccc2Cl)CCCCC1=O` (stereo not drawn), the IC50 was 3 µM.
Same read-out and setting: then `COC(=O)CCCCCNC1(c2ccccc2Cl)CCCCC1=O` (stereo not drawn), with 44 µM.
The same measure, in the same setting: to `COC(=O)CCCCCCNC1(c2ccccc2Cl)CCCCC1=O` (stereo not drawn) belongs 51 µM.
For `CC(C)NC(=O)CCNC1(c2ccccc2Cl)CCCCC1=O` (stereo not drawn), the IC50 was 58 µM.
With `CC(C)OC(=O)CCNC1(c2ccccc2Cl)CCCCC1=O` (stereo not drawn), the IC50 turned out to be 134 µM.
`CNC(=O)CCNC1(c2ccccc2Cl)CCCCC1=O` (stereo not drawn) came in with an IC50 of 73 µM.
On the same count and under the same terms, to `CCNC(=O)CCNC1(c2ccccc2Cl)CCCCC1=O` (stereo not drawn) belongs 935 µM; to `COC(=O)C(C)(C)CCCNC1(c2ccccc2Cl)CCCCC1=O` (stereo not drawn), 125 µM; to `COCCOC(=O)CCCCNC1(c2ccccc2Cl)CCCCC1=O` (stereo not drawn), 19 µM.
The same measure, in the same setting: to `O=C1CCCCC1(NCCCN1CCCCC1)c1ccccc1Cl` (stereo not drawn) belongs 41 µM.
The same measure, in the same setting: then `CCS(=O)(=O)CCNC1(c2ccccc2Cl)CCCCC1=O` (stereo not drawn), with > 1000 µM; and `NC(=O)CCNC1(c2ccccc2Cl)CCCCC1=O` (stereo not drawn), with 500 µM.
On to `CN(C)C(=O)CCCCNC1(c2ccccc2Cl)CCCCC1=O` (stereo not drawn), for which the IC50 is > 1000 µM.
Molecule `CNC1(c2ccccc2Cl)CCCCC1=O` (stereo not drawn) [KETAMINE] returned an IC50 of 0.7 µM.
Same read-out and setting: to `COC(=O)CNC1(c2ccccc2Cl)CCCCC1=O` (stereo not drawn) belongs 308 µM; to `CC(C)OC(=O)CNC1(c2ccccc2Cl)CCCCC1=O` (stereo not drawn), 45 µM; to `O=C(CCNC1(c2ccccc2Cl)CCCCC1=O)Oc1ccccc1` (stereo not drawn), 73 µM.
Same read-out and setting: then `CN(C)C(=O)CCNC1(c2ccccc2Cl)CCCCC1=O` (stereo not drawn), with 416 µM; and `CCOC(=O)CCOCCNC1(c2ccccc2Cl)CCCCC1=O` (stereo not drawn), with 87 µM.
As for `CCOC(=O)C(C)CCCNC1(c2ccccc2Cl)CCCCC1=O` (stereo not drawn), the IC50 was 107 µM.

The next assay addresses Glutamate [NMDA] receptor. As to the kind of experiment: Binding affinity to NMDA receptor (unknown origin). The class given is protein-complex assay, Homo sapiens.
Settings: not given
Summed up: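 Radioligand binding on Wistar rat brain (minus cerebellum) preparations, MK-801 as ligand, in 5 mM Tris-acetate buffer pH 7.4, 3 h at 25°C; IC50 in µM.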
Broadly, the Ki is the equilibrium dissociation constant of an inhibitor or competing ligand from its target. A higher Ki goes with weaker binding. In the case of `CNC1(c2ccccc2Cl)CCCCC1=O` (stereo not drawn) [KETAMINE], affinity was put at a Ki of 1.9 µM.

For a further assay, the system named is Rattus norvegicus. As to the kind of experiment: Short-acting anaesthetic activity in Sprague-Dawley rat assessed as dose causing loss of righting reflex at 20 mg/kg/min followed by dose reduction to 6.7 mg/kg/min dosed via infusion.
Settings: not given
The class given is functional. Summed up: (§1)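 Rats (230 to 320g) restrained; drug at 10mg/ml infused via marginal tail vein cannula by syringe driver at 20 mg/kg/min until loss of righting reflex and PWR=1. Rate then cut to 6.7 mg/kg/min and titrated up-and-down for 10 min. PWR scored each minute by 1 s firm digital pressure on forepaw. Three rats per study, ketamine as within-group control, randomised order, ≥4 h between runs.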
With `COC(=O)COCCNC1(c2ccccc2Cl)CCCCC1=O` (stereo not drawn), the EC was >200 mg/kg.
With `CNC(=O)CCCCNC1(c2ccccc2Cl)CCCCC1=O` (stereo not drawn), the EC was determined as 83 mg/kg.
For the molecule `COC(=O)CCCCNC1(c2ccccc2Cl)CCCCC1=O` (stereo not drawn), the EC turned out to be 34 mg/kg.
With `COC(=O)CCCCCNC1(c2ccccc2Cl)CCCCC1=O` (stereo not drawn), the EC is >200 mg/kg.
With `COC(=O)CCCCCCNC1(c2ccccc2Cl)CCCCC1=O` (stereo not drawn), the EC is >200 mg/kg.
Consider `CC(C)NC(=O)CCNC1(c2ccccc2Cl)CCCCC1=O` (stereo not drawn), for which the EC amounted to 82 mg/kg.
On to `CC(C)OC(=O)CCNC1(c2ccccc2Cl)CCCCC1=O` (stereo not drawn), for which the EC turned out to be 33 mg/kg.
For `CNC(=O)CCNC1(c2ccccc2Cl)CCCCC1=O` (stereo not drawn), the EC was 58 mg/kg.
Still for that read-out and setting: then `CCNC(=O)CCNC1(c2ccccc2Cl)CCCCC1=O` (stereo not drawn), with 112 mg/kg; and `COC(=O)C(C)(C)CCCNC1(c2ccccc2Cl)CCCCC1=O` (stereo not drawn), with 52 mg/kg; and `COCCOC(=O)CCCCNC1(c2ccccc2Cl)CCCCC1=O` (stereo not drawn), with >200 mg/kg.
Consider `O=C1CCCCC1(NCCCN1CCCCC1)c1ccccc1Cl` (stereo not drawn), for which the EC is 67 mg/kg.
Turning to `CCS(=O)(=O)CCNC1(c2ccccc2Cl)CCCCC1=O` (stereo not drawn), the EC is >200 mg/kg.
Take `NC(=O)CCNC1(c2ccccc2Cl)CCCCC1=O` (stereo not drawn): the EC is >200 mg/kg.
Same read-out and setting: to `CN(C)C(=O)CCCCNC1(c2ccccc2Cl)CCCCC1=O` (stereo not drawn) belongs >200 mg/kg; to `CNC1(c2ccccc2Cl)CCCCC1=O` (stereo not drawn) [KETAMINE], 23 mg/kg.
With `COC(=O)CNC1(c2ccccc2Cl)CCCCC1=O` (stereo not drawn), the EC was >200 mg/kg.
In the case of `CC(C)OC(=O)CNC1(c2ccccc2Cl)CCCCC1=O` (stereo not drawn), the EC is >200 mg/kg.
Turning to `O=C(CCNC1(c2ccccc2Cl)CCCCC1=O)Oc1ccccc1` (stereo not drawn), the EC is >200 mg/kg.
As for `CN(C)C(=O)CCNC1(c2ccccc2Cl)CCCCC1=O` (stereo not drawn), the EC came to 110 mg/kg.
Regarding `CCOC(=O)CCOCCNC1(c2ccccc2Cl)CCCCC1=O` (stereo not drawn), the EC is >200 mg/kg.
As for `CCOC(=O)C(C)CCCNC1(c2ccccc2Cl)CCCCC1=O` (stereo not drawn), the EC was found to be 50 mg/kg.

In a further assay the test system is Rattus norvegicus. The assay can be described thus: Analgesic activity in Sprague-Dawley rat assessed as minimal dose for loss of pedal withdrawal reflex at 20 mg/kg/min followed by dose reduction to 6.7 mg/kg/min dosed via infusion. The assay is classed as functional. Particulars: read-out: MED. Summed up: as §1
On to `COC(=O)COCCNC1(c2ccccc2Cl)CCCCC1=O` (stereo not drawn), for which the minimal effective dose was > 200 mg/kg.
Same read-out and setting: to `CNC(=O)CCCCNC1(c2ccccc2Cl)CCCCC1=O` (stereo not drawn) belongs > 200 mg/kg.
Consider `COC(=O)CCCCNC1(c2ccccc2Cl)CCCCC1=O` (stereo not drawn), for which the minimal effective dose is 44 mg/kg.
Take `COC(=O)CCCCCNC1(c2ccccc2Cl)CCCCC1=O` (stereo not drawn): the minimal effective dose is > 200 mg/kg.
Still for that read-out and setting: then `COC(=O)CCCCCCNC1(c2ccccc2Cl)CCCCC1=O` (stereo not drawn), with > 200 mg/kg; and `CC(C)NC(=O)CCNC1(c2ccccc2Cl)CCCCC1=O` (stereo not drawn), with > 200 mg/kg.
On to `CC(C)OC(=O)CCNC1(c2ccccc2Cl)CCCCC1=O` (stereo not drawn), for which the minimal effective dose was determined as 37 mg/kg.
The same measure, in the same setting: to `CNC(=O)CCNC1(c2ccccc2Cl)CCCCC1=O` (stereo not drawn) belongs > 200 mg/kg; to `CCNC(=O)CCNC1(c2ccccc2Cl)CCCCC1=O` (stereo not drawn), 139 mg/kg.
As for `COC(=O)C(C)(C)CCCNC1(c2ccccc2Cl)CCCCC1=O` (stereo not drawn), the minimal effective dose was > 200 mg/kg.
For `COCCOC(=O)CCCCNC1(c2ccccc2Cl)CCCCC1=O` (stereo not drawn), the minimal effective dose is > 200 mg/kg.
Still for that read-out and setting: then `O=C1CCCCC1(NCCCN1CCCCC1)c1ccccc1Cl` (stereo not drawn), with 130 mg/kg.
In the case of `CCS(=O)(=O)CCNC1(c2ccccc2Cl)CCCCC1=O` (stereo not drawn), the minimal effective dose was > 200 mg/kg.
On the same count and under the same terms, then `NC(=O)CCNC1(c2ccccc2Cl)CCCCC1=O` (stereo not drawn), with > 200 mg/kg; and `CN(C)C(=O)CCCCNC1(c2ccccc2Cl)CCCCC1=O` (stereo not drawn), with > 200 mg/kg.
Take `CNC1(c2ccccc2Cl)CCCCC1=O` (stereo not drawn) [KETAMINE]: the minimal effective dose worked out at 28 mg/kg.
The same measure, in the same setting: to `COC(=O)CNC1(c2ccccc2Cl)CCCCC1=O` (stereo not drawn) belongs > 200 mg/kg; to `CC(C)OC(=O)CNC1(c2ccccc2Cl)CCCCC1=O` (stereo not drawn), > 200 mg/kg.
Still for that read-out and setting: to `O=C(CCNC1(c2ccccc2Cl)CCCCC1=O)Oc1ccccc1` (stereo not drawn) belongs > 200 mg/kg.
Regarding `CN(C)C(=O)CCNC1(c2ccccc2Cl)CCCCC1=O` (stereo not drawn), the minimal effective dose worked out at 113 mg/kg.
On the same count and under the same terms, then `CCOC(=O)CCOCCNC1(c2ccccc2Cl)CCCCC1=O` (stereo not drawn), with > 200 mg/kg; and `CCOC(=O)C(C)CCCNC1(c2ccccc2Cl)CCCCC1=O` (stereo not drawn), with 55 mg/kg.

The next assay deals with Rattus norvegicus. As to the kind of experiment: Short-acting anaesthetic activity in Sprague-Dawley rat assessed as time for return of righting reflex after infusion stopped at 20 mg/kg/min followed by dose reduction to 6.7 mg/kg/min dosed via infusion. The assay is classed as functional.
Settings: not given
Summed up: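 Rats (230 to 320g) given tail-vein infusion of drug at 10mg/ml, 20 mg/kg/min until LORR and PWR=1, then 6.7 mg/kg/min titrated up-and-down to hold dorsal recumbency and PWR=1 to 10 min before stopping. Time from cessation to return of righting reflex recorded. Three rats per study, ketamine as own control, randomised order, ≥4 h recovery.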
Consider `CNC(=O)CCCCNC1(c2ccccc2Cl)CCCCC1=O` (stereo not drawn), for which the Time came to 125 s.
For the molecule `COC(=O)CCCCNC1(c2ccccc2Cl)CCCCC1=O` (stereo not drawn), the Time was 99 s.
Regarding `CC(C)NC(=O)CCNC1(c2ccccc2Cl)CCCCC1=O` (stereo not drawn), the Time was determined as 82 s.
For `CC(C)OC(=O)CCNC1(c2ccccc2Cl)CCCCC1=O` (stereo not drawn), the Time was 83 s.
Same read-out and setting: then `CNC(=O)CCNC1(c2ccccc2Cl)CCCCC1=O` (stereo not drawn), with 85 s; and `CCNC(=O)CCNC1(c2ccccc2Cl)CCCCC1=O` (stereo not drawn), with 237 s; and `COC(=O)C(C)(C)CCCNC1(c2ccccc2Cl)CCCCC1=O` (stereo not drawn), with 580 s.
Same read-out and setting: then `O=C1CCCCC1(NCCCN1CCCCC1)c1ccccc1Cl` (stereo not drawn), with 556 s.
On the same count and under the same terms, then `CNC1(c2ccccc2Cl)CCCCC1=O` (stereo not drawn) [KETAMINE], with 1075 s; and `CN(C)C(=O)CCNC1(c2ccccc2Cl)CCCCC1=O` (stereo not drawn), with 623 s; and `CCOC(=O)C(C)CCCNC1(c2ccccc2Cl)CCCCC1=O` (stereo not drawn), with 260 s.
